27 compounds from ChEMBL document CHEMBL1759902, “Synthesis and structure-activity relationship of N-(2-arylethyl) isoquinoline derivatives as human scavenger receptor CD36 antagonists” (Eur J Med Chem, 2011) can be followed below.

The target in experiment [1] is T1, Platelet glycoprotein 4 (Homo sapiens, UniProt P16671). In words: Antagonist activity at human CD36-oxLDL binding at 10 ug/mL after 2 hrs by ELISA. On the technique in general: An ELISA detects its analyte on a solid surface through an enzyme-linked reagent.
Experiment [2] addresses T1, Platelet glycoprotein 4. In words: Antagonist activity at human CD36-oxLDL binding after 2 hrs by ELISA. Put shortly:
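Plate wells coated with oxLDL at 4 °C for 8–12 h, washed with PBS and blocked in PBS/1% BSA for 1–2 h at 4 °C. His-tagged CD36 or vector control protein added for 1 h at 4 °C, then compound or hexarelin, incubated 2 h.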

Experiment [3] concerns the target T1, Platelet glycoprotein 4. The experiment can be described thus: Antagonist activity at human CD36 expressed in insect Sf9 cells assessed as inhibition of DiL-acetylated LDL uptake at 10 ug/ml after 5 hrs by fluorometric analysis. The experiment is classed as functional. Put shortly: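 Sf9 cells in Grace's medium with 10% heat-inactivated FBS at 27 °C, plated at 6.0×10⁵ cells/well, infected 1 h with recombinant hCD36 or wild-type baculovirus, then refed. After two days, washed into Grace/0.5% BSA. Compound added from DMSO for 1 h at 27 °C, then DiI-AcLDL.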

Experiment [4] deals with T1, Platelet glycoprotein 4. In words: Antagonist activity at human CD36-oxLDL binding at 10 uM after 2 hrs by ELISA.

A word on the inhibition: it is how much of the control response was suppressed. In general, IC50 refers to the concentration needed to halve the response being measured. Low readings indicate higher potency, high ones lower potency.

Active and inactive are the calls of the source. No cut-off for these calls is given here. Non-standard residues stand in square brackets, D forms with d. Residues, ends and D or L forms follow the SMILES beside them. dTrp(2-Me) = Cc1[nH]c2ccccc2c1C[C@@H](N)C(=O)O Some results are limits rather than exact numbers.

T1 sequence (P16671 whole entry): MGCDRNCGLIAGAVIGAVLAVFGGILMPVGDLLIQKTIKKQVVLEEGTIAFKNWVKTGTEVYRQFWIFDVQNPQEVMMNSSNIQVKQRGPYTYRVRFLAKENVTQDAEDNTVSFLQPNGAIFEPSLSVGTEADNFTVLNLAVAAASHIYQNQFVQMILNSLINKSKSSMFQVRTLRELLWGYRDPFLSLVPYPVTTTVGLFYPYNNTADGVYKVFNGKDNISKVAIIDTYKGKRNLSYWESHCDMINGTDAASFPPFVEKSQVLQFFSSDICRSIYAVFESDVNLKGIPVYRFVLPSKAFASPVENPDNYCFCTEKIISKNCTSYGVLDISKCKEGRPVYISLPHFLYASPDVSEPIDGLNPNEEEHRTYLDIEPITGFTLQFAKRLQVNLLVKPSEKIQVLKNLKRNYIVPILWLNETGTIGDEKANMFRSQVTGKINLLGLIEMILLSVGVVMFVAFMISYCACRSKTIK

In the case of `COc1ccc2cc[n+](CCc3ccccc3)cc2c1`, on Platelet glycoprotein 4 [1], the inhibition turned out to be 47.4%.
Same read-out and setting: the same measure for `COc1ccc2cc[n+](CCc3ccccc3C)cc2c1O`: 11.5%.
On Platelet glycoprotein 4 [2], `COc1ccc2cc[n+](CCc3ccccc3C)cc2c1OC` gave an IC50 of 4.36 µM. In addition, the inhibition on Platelet glycoprotein 4 [1] worked out at 46.6%. Besides, the inhibition result at Platelet glycoprotein 4 [3] was “Active”.
Taken in the same sequence, the figures for `Oc1ccc2cc[n+](CCc3cccc(C(F)(F)F)c3)cc2c1` were 3.39 µM, 48.4% and “Active”.
`COc1cc2cc[n+](CCc3cccc(C(F)(F)F)c3)cc2cc1OC`: the inhibition on Platelet glycoprotein 4 [1] was less than 10%.
At Platelet glycoprotein 4 [2], `COc1ccc2cc[n+](CCc3ccccc3)cc2c1O` gave an IC50 of 0.633 µM. Besides, the inhibition on Platelet glycoprotein 4 [1] came out at 77.9%. Besides, the inhibition entry at Platelet glycoprotein 4 [3] is “Active”.
In turn, `COc1cc2cc[n+](CCc3cccc(F)c3)cc2cc1OC` had an inhibition on Platelet glycoprotein 4 [1] of 20.9%.
Regarding `Cc1[nH]c2ccccc2c1C[C@@H](NC(=O)[C@@H](N)Cc1c[nH]cn1)C(=O)N[C@@H](C)C(=O)N[C@@H](Cc1c[nH]c2ccccc12)C(=O)N[C@H](Cc1ccccc1)C(=O)N[C@@H](CCCCN)C(N)=O` (H-H[dTrp(2-Me)]AW[dF]K-NH2), the inhibition on Platelet glycoprotein 4 [4] was determined as 37.6%.
In turn, `Oc1ccc2cc[n+](CCc3ccccc3)cc2c1` returned an inhibition on Platelet glycoprotein 4 [1] of less than 10%.
The compound `COc1ccc(CC[n+]2ccc3cc(OC)c(OC)cc3c2)cc1` showed an inhibition at Platelet glycoprotein 4 [1] of 28.6%.
Turning to `COc1ccc2cc[n+](CCc3ccc(Cl)cc3)cc2c1OC`, the inhibition at Platelet glycoprotein 4 [1] is 25.4%.
On the same count and under the same terms, as for `COc1cc2c[n+](CCc3cccc(F)c3)c(O)cc2cc1O`, the figure is less than 10%.
Still for that read-out and setting: as for `COc1cc2c[n+](CCc3ccc(Cl)cc3)ccc2cc1O`, the figure is less than 10%.
`COc1ccc2cc[n+](CCc3cccc(F)c3)cc2c1OC` had an IC50 on Platelet glycoprotein 4 [2] of 6.9 µM. On Platelet glycoprotein 4 [1], this compound displayed an inhibition of 52.1%. At Platelet glycoprotein 4 [3], the inhibition entry was “Active”.
On Platelet glycoprotein 4 [1], `COc1cc2c[n+](CCc3cccc(Cl)c3)ccc2cc1O` yielded an inhibition of 33.6%.
Same read-out and setting: as for `COc1ccc(CC[n+]2ccc3ccc(O)cc3c2)cc1`, the figure is 28.7%.
On the same count and under the same terms, the same measure for `COc1cc2cc[n+](CCc3ccccc3)cc2cc1OC`: 10%.
`COc1cc2cc[n+](CCc3ccc(Cl)cc3)cc2cc1OC` registered an inhibition on Platelet glycoprotein 4 [1] of less than 10%.
Same read-out and setting: as for `COc1cc2c[n+](CCc3ccccc3C)c(O)cc2cc1O`, the figure is less than 10%.
Still for that read-out and setting: the same measure for `Oc1ccc2cc[n+](CCc3ccccc3F)cc2c1`: 21.7%.
Consider `COc1ccc(CC[n+]2ccc3cc(O)c(OC)cc3c2)cc1`, for which the inhibition on Platelet glycoprotein 4 [1] amounted to 76.3%. The inhibition result on Platelet glycoprotein 4 [3] is “Active”.
Take `COc1cc2c[n+](CCc3ccccc3)ccc2cc1O`: the inhibition on Platelet glycoprotein 4 [1] turned out to be 31%.
Same read-out and setting: the same measure for `COc1ccc2cc[n+](CCc3ccccc3)cc2c1OC`: less than 10%.
At Platelet glycoprotein 4 [2], `COc1cc2c[n+](CCc3ccc(F)cc3)ccc2cc1O` had an IC50 of 5.99 µM. Also, the inhibition at Platelet glycoprotein 4 [1] is 42.4%. The inhibition result on Platelet glycoprotein 4 [3] is “Active”.
On to `COc1ccc2cc[n+](CCc3ccc(F)cc3)cc2c1O`, for which the inhibition at Platelet glycoprotein 4 [1] was determined as 29.6%.
Same read-out and setting: the same measure for `COc1cc2c[n+](CCc3cccc(Cl)c3)c(O)cc2cc1O`: 33.2%; for `COc1ccc(CC[n+]2ccc3ccc(OC)c(O)c3c2)cc1`: less than 10%.
